Source: ChEMBL document CHEMBL1128216, “Rational design and synthesis of small molecule, non-oligosaccharide selectin inhibitors: (alpha-D-mannopyranosyloxy)biphenyl-substituted carboxylic acids” (J Med Chem, 1995)

Legend:
[1] = molecular target: T1, E-selectin (Homo sapiens, UniProt P16581); test: In vitro inhibition of HL60 (human leukemia) cell binding to human recombinant e-selectin.; assay type: cell-based, HL-60
T1 sequence (P16581 whole entry): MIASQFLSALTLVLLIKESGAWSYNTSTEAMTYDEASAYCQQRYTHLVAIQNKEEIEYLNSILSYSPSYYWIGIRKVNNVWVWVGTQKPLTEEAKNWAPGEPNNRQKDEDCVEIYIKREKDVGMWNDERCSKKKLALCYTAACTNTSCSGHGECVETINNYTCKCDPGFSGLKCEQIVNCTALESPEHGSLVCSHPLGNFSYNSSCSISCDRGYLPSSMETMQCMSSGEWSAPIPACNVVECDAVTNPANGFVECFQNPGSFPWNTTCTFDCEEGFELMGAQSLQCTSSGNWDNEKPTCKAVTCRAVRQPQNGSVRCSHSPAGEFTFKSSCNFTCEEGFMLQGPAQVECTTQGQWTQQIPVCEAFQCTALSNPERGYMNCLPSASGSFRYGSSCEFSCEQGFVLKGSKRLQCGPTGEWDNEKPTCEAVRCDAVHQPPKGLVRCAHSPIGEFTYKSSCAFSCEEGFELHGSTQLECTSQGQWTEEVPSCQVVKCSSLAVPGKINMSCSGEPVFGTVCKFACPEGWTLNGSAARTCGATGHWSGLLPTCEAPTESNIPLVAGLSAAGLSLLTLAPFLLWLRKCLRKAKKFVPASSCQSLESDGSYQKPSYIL
Method in brief: (§1)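 Human E-selectin (lectin, EGF and two complement repeats) fused to mouse IgG was captured on anti-mouse IgG magnetic beads overnight at 4 °C. Wells were pre-blocked with 3% BSA/PBS. Compound in PBS was mixed with calcein-labelled HL60 cells (10⁷/mL, RPMI 1640 + 10% FCS) and beads (4 × 10⁶/mL) for 10 min at room temperature. Unbound cells were removed magnetically with two PBS washes, and bound cells were lysed in 1% NP40.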

[2] = molecular target: T2, L-selectin (Mus musculus) (UniProt P18337); test: In vitro inhibitory activity against sialyl Lewis X expressing HL60 cell binding to Selectin L at 7 mM concentration; assay type: cell-based; conditions: HL-60
T2 sequence (whole entry): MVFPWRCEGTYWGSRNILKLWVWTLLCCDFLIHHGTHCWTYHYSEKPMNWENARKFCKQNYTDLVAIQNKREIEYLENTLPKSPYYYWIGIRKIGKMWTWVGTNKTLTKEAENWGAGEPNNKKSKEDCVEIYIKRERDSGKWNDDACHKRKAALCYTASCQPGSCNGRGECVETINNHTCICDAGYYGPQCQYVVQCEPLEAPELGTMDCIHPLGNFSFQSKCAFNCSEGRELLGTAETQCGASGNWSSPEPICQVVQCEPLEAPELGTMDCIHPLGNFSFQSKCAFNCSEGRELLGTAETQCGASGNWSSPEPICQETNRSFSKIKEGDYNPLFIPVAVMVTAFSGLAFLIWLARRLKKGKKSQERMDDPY

[3] = molecular target: T3, P-selectin (Homo sapiens, UniProt P16109); test: In vitro inhibitory activity against sialyl Lewis X expressing HL60 cell binding Selectin P; assay type: cell-based, HL-60
T3 sequence (P16109 whole entry): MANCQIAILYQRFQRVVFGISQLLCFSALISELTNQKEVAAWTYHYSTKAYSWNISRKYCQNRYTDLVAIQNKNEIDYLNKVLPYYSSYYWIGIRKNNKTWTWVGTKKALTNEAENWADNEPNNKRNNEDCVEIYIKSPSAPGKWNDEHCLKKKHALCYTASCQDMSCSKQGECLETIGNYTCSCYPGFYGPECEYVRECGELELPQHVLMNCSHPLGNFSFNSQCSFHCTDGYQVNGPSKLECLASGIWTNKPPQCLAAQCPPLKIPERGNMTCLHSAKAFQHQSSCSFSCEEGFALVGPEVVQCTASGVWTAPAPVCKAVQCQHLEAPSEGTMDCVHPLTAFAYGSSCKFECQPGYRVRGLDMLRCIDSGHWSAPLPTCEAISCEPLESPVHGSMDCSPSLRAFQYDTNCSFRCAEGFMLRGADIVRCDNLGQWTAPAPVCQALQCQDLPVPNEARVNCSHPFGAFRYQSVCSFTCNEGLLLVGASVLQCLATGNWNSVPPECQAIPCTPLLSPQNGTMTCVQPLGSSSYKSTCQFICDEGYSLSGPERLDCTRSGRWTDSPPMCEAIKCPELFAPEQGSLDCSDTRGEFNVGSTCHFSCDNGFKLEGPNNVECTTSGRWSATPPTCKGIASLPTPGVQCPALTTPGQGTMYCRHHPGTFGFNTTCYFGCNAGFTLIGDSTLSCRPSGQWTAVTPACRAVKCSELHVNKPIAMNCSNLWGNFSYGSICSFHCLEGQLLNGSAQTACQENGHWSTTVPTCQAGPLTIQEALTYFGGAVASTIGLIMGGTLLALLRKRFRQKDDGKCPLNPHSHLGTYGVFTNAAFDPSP

[4] = molecular target: T4, E-selectin (Homo sapiens) (UniProt P16581); test: In vitro inhibitory activity against sialyl Lewis X expressing HL60 cell binding to recombinant human E-selectin at 6 mM concentration; assay type: cell-based; conditions: HL-60; method in brief: as §1
T4 sequence (whole entry): T1 sequence (P16581 whole entry)

[5] = molecular target: T5, L-selectin (Mus musculus, UniProt P18337); test: In vitro inhibitory activity against sialyl Lewis X expressing HL60 cell binding Selectin L; assay type: cell-based, HL-60
T5 sequence (P18337 whole entry): T2 sequence (whole entry)

[6] = molecular target: T6, P-selectin (Homo sapiens) (UniProt P16109); test: In vitro inhibitory activity against sialyl Lewis X expressing HL60 cell binding Selectin P at 4 mM concentration; assay type: cell-based; conditions: HL-60
T6 sequence (whole entry): T3 sequence (P16109 whole entry)

[7] = molecular target: T2, L-selectin (Mus musculus); test: In vitro inhibitory activity against sialyl Lewis X expressing HL60 cell binding Selectin L at 1 mM concentration; assay type: cell-based; conditions: HL-60
[8] = molecular target: T2, L-selectin (Mus musculus); test: In vitro inhibitory activity against sialyl Lewis X expressing HL60 cell binding to Selectin L at 8 mM concentration; assay type: cell-based; conditions: HL-60
[9] = molecular target: T4, E-selectin (Homo sapiens); test: In vitro inhibitory activity against sialyl Lewis X expressing HL60 cell binding to recombinant human E-selectin at 20 mM concentration; assay type: cell-based; conditions: HL-60; method in brief: as §1
[10] = molecular target: T6, P-selectin (Homo sapiens); test: In vitro inhibitory activity against sialyl Lewis X expressing HL60 cell binding Selectin P at 20 mM concentration; assay type: cell-based; conditions: HL-60
[11] = molecular target: T4, E-selectin (Homo sapiens); test: In vitro inhibitory activity against sialyl Lewis X expressing HL60 cell binding to recombinant human E-selectin at 1 mM concentration; assay type: cell-based; conditions: HL-60; method in brief: as §1
[12] = molecular target: T2, L-selectin (Mus musculus); test: In vitro inhibitory activity against sialyl Lewis X expressing HL60 cell binding Selectin L at 6 mM concentration; assay type: cell-based; conditions: HL-60
[13] = molecular target: T4, E-selectin (Homo sapiens); test: In vitro inhibitory activity against sialyl Lewis X expressing HL60 cell binding to recombinant human E-selectin at 40 mM concentration; assay type: cell-based; conditions: HL-60; method in brief: as §1
[14] = molecular target: T4, E-selectin (Homo sapiens); test: In vitro inhibitory activity against sialyl Lewis X expressing HL60 cell binding to recombinant human E-selectin at 128 mM concentration; assay type: cell-based; conditions: HL-60; 18 mM; in the assay text read “18 mM” for “128 mM”; method in brief: as §1
[15] = molecular target: T6, P-selectin (Homo sapiens); test: In vitro inhibitory activity against sialyl Lewis X expressing HL60 cell binding Selectin P at 23 mM concentration; assay type: cell-based; conditions: HL-60
[16] = molecular target: T2, L-selectin (Mus musculus); test: In vitro inhibitory activity against sialyl Lewis X expressing HL60 cell binding to Selectin L at 5 mM concentration; assay type: cell-based; conditions: HL-60

`Cc1cc(-c2ccccc2O[C@H]2O[C@H](CO)[C@@H](O)[C@@H](O)[C@@H]2O)cc(C)c1OCC(=O)O` was tested, and the IC50 [1] was 8 mM, the inhibition [2] was 0% and the IC50 [3] was 6.9 mM.
`O=C(O)C(=O)Nc1cccc(-c2ccccc2O[C@H]2O[C@H](CO)[C@@H](O)[C@@H](O)[C@@H]2O)c1` showed an inhibition [4] of 0%.
In the case of `O=C(O)COc1cccc(-c2ccccc2O[C@H]2O[C@H](CO)[C@@H](O)[C@@H](O)[C@@H]2O)c1`, the IC50 [1] is reported as 4.9 mM, the IC50 [5] is reported as 17 mM and the IC50 [3] is reported as 4.9 mM.
With `O=S(=O)(O)CCc1cccc(-c2ccccc2O[C@H]2O[C@H](CO)[C@@H](O)[C@@H](O)[C@@H]2O)c1` the IC50 [1] was 20 mM.
In the case of `CC(C(=O)O)c1cccc(-c2ccccc2O[C@H]2O[C@H](CO)[C@@H](O)[C@@H](O)[C@@H]2O)c1` (stereo in doubt; 9s), the IC50 [1] is reported as 20 mM.
Compound `O=C(O)CCC(NC(=O)c1ccc(-c2ccccc2O[C@H]2O[C@H](CO)[C@@H](O)[C@@H](O)[C@@H]2O)cc1)C(=O)O` (stereo not given in full) has an IC50 [1] of 32 mM, an inhibition [6] of 35% and an inhibition [7] of 0%.
Compound `O=C(NC(Cc1ccccc1)C(=O)O)c1ccc(-c2ccccc2O[C@H]2O[C@H](CO)[C@@H](O)[C@@H](O)[C@@H]2O)cc1` (stereo not given in full) has an IC50 [1] of 11.5 mM.
`Cc1c(OCC(=O)O)cccc1-c1ccccc1O[C@H]1O[C@H](CO)[C@@H](O)[C@@H](O)[C@@H]1O` was tested, and the inhibition [8] was 0%, the inhibition [9] was 0% and the inhibition [10] was 0%.
For `CCOP(=O)(O)CCCc1cccc(-c2ccccc2O[C@H]2O[C@H](CO)[C@@H](O)[C@@H](O)[C@@H]2O)c1`, the IC50 [1] was 34.4 mM and the IC50 [3] was 12.4 mM.
Work on `O=C(N[C@H](Cc1ccccc1)C(=O)O)c1cccc(-c2ccccc2O[C@H]2O[C@H](CO)[C@@H](O)[C@@H](O)[C@@H]2O)c1` yielded an inhibition [11] of 14%, an inhibition [12] of 0% and an inhibition [10] of 5%.
In the case of `Cc1ccc(OCC(=O)O)cc1-c1ccccc1O[C@H]1O[C@H](CO)[C@@H](O)[C@@H](O)[C@@H]1O`, the IC50 [1] is reported as 20.2 mM and the IC50 [3] is reported as 12 mM.
`CC(C(=O)O)c1cccc(-c2ccccc2O[C@H]2O[C@H](CO)[C@@H](O)[C@@H](O)[C@@H]2O)c1` (stereo in doubt; 9r) was tested, and the IC50 [3] was 20 mM.
`OC[C@H]1O[C@H](Oc2ccccc2-c2cccc(Cc3nnn[nH]3)c2)[C@@H](O)[C@H](O)[C@@H]1O` was tested, and the inhibition [13] was 17%.
For `O=C(O)CNC(=O)c1cccc(-c2ccccc2O[C@H]2O[C@H](CO)[C@@H](O)[C@@H](O)[C@@H]2O)c1`, the inhibition [14] was 0%, the inhibition [12] was 0% and the inhibition [15] was 25%.
With `O=C(O)CC[C@H](NC(=O)c1cccc(-c2ccccc2O[C@H]2O[C@H](CO)[C@@H](O)[C@@H](O)[C@@H]2O)c1)C(=O)O` the IC50 [1] was 15.8 mM and the inhibition [16] was 15%.
